Many of the other results were omitted from the sample, so hits are more common in it than they were.
IDH1 mut inh = blocks human IDH1 R132H reductase activity. diaphorase/resazurin fluorescence, 60 min. O75874. actives 0.18% (n = 70,000). inhibition, % at 10 µM; in the data active means inhibition above about 34%; inconclusive means no clear call, values can overlap the other calls; inactive means below about 11%;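 further: 0% = DMSO and 100% = no enzyme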
GASC1 inh = KDM4C (human) demethylase inhibition; Q9H3R0; GST-KDM4C 2-372, H3K9me3 peptide, LANCE TR-FRET; inhibition, % at 12.5 µM; actives 0.15% (n = 96,000); AID 720574;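 active means mean replicate inhibition above about 25%, with at least 55% of replicates also reaching it, limit read from the data, passing the limit was not always enough; inconclusive means only one of those two conditions met; inactive means neither condition met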
Target sequence (Q9H3R0 2-372 limits assumed): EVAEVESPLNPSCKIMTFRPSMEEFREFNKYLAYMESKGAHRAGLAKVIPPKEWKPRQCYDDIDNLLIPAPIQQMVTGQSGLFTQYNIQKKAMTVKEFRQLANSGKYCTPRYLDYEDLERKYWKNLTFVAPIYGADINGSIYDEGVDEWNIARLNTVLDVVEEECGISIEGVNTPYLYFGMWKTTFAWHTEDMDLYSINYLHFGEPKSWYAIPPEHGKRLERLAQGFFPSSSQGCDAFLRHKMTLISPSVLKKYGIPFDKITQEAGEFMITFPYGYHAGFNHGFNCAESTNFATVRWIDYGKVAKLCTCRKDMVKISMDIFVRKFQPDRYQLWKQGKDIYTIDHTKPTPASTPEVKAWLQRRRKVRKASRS
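System: N-terminal GST-fused human GASC-1 (KDM4C) fragment, residues 2-372; amount: enzyme final amount 10 nM; incubation: reaction 30 min RT, detection step 1 h RT; medium: HEPES buffer, pH 7.5, plus ascorbate; technique: LANCE TR-FRET, Eu antibody, ULight-streptavidin, EDTA, ex 340 nm, em 618/671 nm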
T cruzi growth-1 = T. cruzi proliferation inhibition. actives 5.9% (n = 77,000). inhibition, % at 8.34 µM. T. cruzi beta-gal in NIH3T3, GalScreen luminescence, 90 h;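 active means mean inhibition above about 93%, with at least 55% of replicates each passing it, limit read from the data, passing the limit was not always enough; inconclusive means only one of those two conditions holds; inactive means neither condition holds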
T cruzi growth-2 = Trypanosoma cruzi proliferation inhibition | shares compounds with T cruzi growth-1 | T. cruzi beta-gal in NIH3T3, GalScreen luminescence, 90 h | inhibition, % at 8.35 µM | actives 72% (n = 5,600);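 active means mean replicate inhibition above about 95% and at least 55% of replicates individually reaching it, limit read from the data; inconclusive means only one of the two criteria is met; inactive means neither criterion is met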
T cruzi growth-3 = Trypanosoma cruzi proliferation inhibition | shares compounds with T cruzi growth-1 | T. cruzi beta-gal in NIH3T3, GalScreen luminescence, 90 h | inhibition, % at 2.09 µM | actives 21% (n = 5,600) | AID 651740;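 active means mean inhibition above about 95%, with at least 55% of replicates also reaching it, limit read from the data; inconclusive means meets just one of the two conditions; inactive means meets neither condition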;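 further: plate controls were neutral control median for no effect and positive control median for full effect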
NIH3T3 tox = NIH/3T3 (mouse) viability loss; cytotoxicity (signal decrease), % at 8.35 µM; NIH/3T3 viability, CellTiter-Glo ATP luminescence, 90 h; actives 14% (n = 5,600); shares compounds with T cruzi growth-1; AID 651742;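 active means mean signal decrease across replicates above about 35% based on untreated-well scatter, with enough replicates individually passing, limit read from the data; inconclusive means no rule stated though some were filed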;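 further: 0% = median of neutral control wells and 100% = median of positive control wells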
3T3 cytotox 2 = NIH/3T3 (mouse) viability loss; NIH/3T3 viability, CellTiter-Glo ATP luminescence, 90 h; shares compounds with T cruzi growth-1; inhibition, % at 24.9 µM; actives 56% (n = 5,600);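 active means mean loss of cell viability signal at or above a set limit, and enough replicates individually reaching it; inconclusive means meets only the mean limit or only the replicate share; inactive means meets neither condition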;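 further: 0% = median of neutral control wells and 100% = median of positive control wells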
* marks the source's active call; other numbers are inactive results; u = inconclusive; x = not tested or not shown; ! = repeats disagree.

SMILES	IDH1 mut inh	GASC1 inh	T cruzi growth-1	T cruzi growth-2	T cruzi growth-3	NIH3T3 tox	3T3 cytotox 2
Cc1cccc(S(=O)(=O)N2CCCCN3[C@H](C2)[C@H](c2ccc(C#CC4CC4)cc2)[C@@H]3CO)c1	x	0	108*	109*	98*	13	65*
C[C@@H]1CN([C@@H](C)CO)C(=O)c2cc(C#CCN(C)C)cnc2O[C@@H]1CN(C)Cc1ccccc1	-1	x	-123	x	x	x	x
COc1ccc(CN(C)C[C@@H]2OCCCC[C@@H](C)Oc3ccc(NC(=O)C4CCCCC4)cc3C(=O)N([C@H](C)CO)C[C@@H]2C)cc1	1	-1	66	x	x	x	x
Cc1nc(SCC(=O)Nc2c(C)cccc2C)n[nH]1	0	x	x	x	x	x	x
O=C(Nc1cccc(F)c1)N1CCCCN2[C@H](CO)[C@H](c3ccc(C#Cc4cccnc4)cc3)[C@H]2C1	x	-1	96*	108*	48	22	103*
Cc1ccc(S(=O)(=O)Nc2ccc3c(c2)C(=O)N([C@@H](C)CO)C[C@@H](C)[C@H](CN(C)C(=O)Nc2ccc(F)cc2)OCCCC[C@@H](C)O3)cc1	1	0	u	101*	82	9	24
CC1CCc2c(sc3ncnc(NCCc4nc5ccccc5[nH]4)c23)C1 (configuration not stated)	1	x	x	x	x	x	x
O=C(c1cccc(F)c1)N1CCCCN2[C@H](CO)[C@@H](c3ccc(-c4ccc(F)cc4)cc3)[C@H]2C1	x	x	80	x	x	x	x
C[C@H]1CCCCO[C@H](CN(C)Cc2ccc(C(F)(F)F)cc2)[C@@H](C)CN([C@@H](C)CO)C(=O)c2cc(NC(=O)Nc3ccc(C(F)(F)F)cc3)ccc2O1	-1	13	81	x	x	x	x
Cc1ccccc1-c1ccc([C@H]2[C@H](CO)N3CCCCN(C(=O)Nc4cccc(F)c4)C[C@@H]23)cc1	x	x	80	x	x	x	x
C[C@H](CO)N1C[C@H](C)[C@@H](CN(C)Cc2cncnc2)Oc2cc(/C=C/c3ccccc3)ccc2S1(=O)=O	0	-4	121*	98*	102*	41*	81*
COc1ccc(S(=O)(=O)N2CC[C@H]3[C@@H](CO)N(C)c4ccc(C5=CCCCC5)cc4[C@H]32)cc1	x	4	u	90	108*	10	70*
O=C(CSc1nc(-c2ccccc2)cc(C(F)(F)F)n1)Nc1cccc(Cl)c1Cl	0	x	x	x	x	x	x
C[C@H](CO)N1C[C@H](C)[C@H](CN(C)C(=O)Nc2cc(F)ccc2F)Oc2cc(/C=C/c3ccccc3)ccc2S1(=O)=O	0	-1	x	x	x	x	x
CCc1ccc(NC(=O)CSc2nc3ccccc3[nH]2)cc1	0	x	x	x	x	x	x
C[C@@H]1CN([C@H](C)CO)S(=O)(=O)c2ccc(C3=CCCC3)cc2O[C@@H]1CN(C)Cc1cncnc1	x	0	23	x	x	x	x
CN(C)CC(=O)N1CCCCN2[C@@H](CO)[C@@H](c3ccc(/C=C/c4ccccc4)cc3)[C@@H]2C1	x	0	102*	99*	113*	120*	104*
O=S(=O)(c1ccccc1)N1CCCCN2[C@H](CO)[C@H](c3ccc(-c4ccccc4F)cc3)[C@@H]2C1	x	1	103*	106*	84	-9	42*
Nc1ccc(-c2nnc(SCC(=O)Nc3ccc(Br)cc3F)n2-c2ccccc2)cc1	1	x	x	x	x	x	x
O=C(C[C@H]1CC[C@@H]2[C@H](COC[C@@H](O)CN2C(=O)Nc2ccc(F)cc2)O1)NCCc1ccncc1	x	-2	72	x	x	x	x
O=C(C[C@H]1CC[C@@H]2[C@H](COC[C@H](O)CN2C(=O)Nc2ccc(Cl)c(Cl)c2)O1)NCc1ccc(Cl)cc1	x	-1	111*	108*	13	u	89*
C[C@H]1CN([C@@H](C)CO)C(=O)c2cc(C#Cc3ccccn3)cnc2O[C@@H]1CN(C)Cc1cncnc1	0	1	111*	108*	23	-12	5
C[C@H](CO)N1C[C@H](C)[C@@H](CN(C)S(=O)(=O)c2ccccc2)OCCCC[C@H](C)Oc2ccc(NC(=O)Nc3ccc(F)cc3)cc2C1=O	1	-1	109*	106*	59	-3	14
CS(=O)(=O)N(CC(=O)Nc1ccc(C(F)(F)F)cc1)c1ccc(I)cc1	1	x	x	x	x	x	x
CC(C)(C)NS(=O)(=O)c1ccc(NC(=O)CSc2nc3ccccc3[nH]2)cc1	0	x	x	x	x	x	x
SMILES	IDH1 mut inh	GASC1 inh	T cruzi growth-1	T cruzi growth-2	T cruzi growth-3	NIH3T3 tox	3T3 cytotox 2
Cc1ccc(-n2c(SCC(=O)Nc3ccc(F)c(Cl)c3)nnc2-c2ccco2)cc1	0	x	x	x	x	x	x
COc1ccc([N+](=O)[O-])cc1N(CC(=O)Nc1ccccc1Cl)S(C)(=O)=O	1	x	x	x	x	x	x
CC(C)CC#Cc1ccc2c(c1)O[C@@H](CN(C)Cc1ccccc1)[C@@H](C)CN([C@@H](C)CO)S2(=O)=O	0	1	125*	96*	110*	11	106*
CCC(=O)N1C[C@@H]2[C@H](c3ccccc31)[C@@H](CO)N2C(=O)CC	x	-4	102*	7	3	-11	-13
CCCC#Cc1ccc([C@H]2[C@@H](CO)N3CCCCN(S(=O)(=O)c4ccccc4C)C[C@@H]23)cc1	x	14	108*	100*	94	3	-4
Cc1ccc(S(=O)(=O)N(C)C[C@H]2Oc3ncc(C#CCC(C)C)cc3C(=O)N([C@@H](C)CO)C[C@H]2C)cc1	-1	0	105*	104*	77	33	93*
Cc1nnc(Sc2ccc(/C=N/NC(=O)c3ccccc3O)o2)n1C	0	x	x	x	x	x	x
CN(C)CCCN1C(=O)[C@@]2(Cc3ccccc31)c1ccccc1C(=O)N(Cc1ccccc1)[C@H]2c1ccc(CO)cc1	1	x	x	x	x	x	x
Cc1cc(N(CC(=O)NC2CCCCC2)S(C)(=O)=O)ccc1Br	0	x	x	x	x	x	x
COc1ccc(S(=O)(=O)N(C)CC(=O)Nc2cccc(SC)c2)cc1Cl	0	x	x	x	x	x	x
CCC[C@H]1CC2=C(C[C@@H](CC)CC3=C1C(=O)OC3=O)C(=O)OC2=O	5	x	x	x	x	x	x
CC(=O)N(C)C[C@@H]1Oc2cc(C#CC3CCCC3)ccc2S(=O)(=O)N([C@@H](C)CO)C[C@@H]1C	x	0	88	x	x	x	x
O=C(Nc1cccc(Cl)c1)N[C@@H]1CC[C@@H](CCn2cc(Cc3ccccc3)nn2)O[C@@H]1CO	0	1	u	98*	71	31	33*
COC(=O)CN(c1cc([N+](=O)[O-])ccc1C)S(C)(=O)=O	0	x	x	x	x	x	x
Cc1ccc(S(=O)(=O)Nc2ccc3c(c2)C(=O)N([C@@H](C)CO)C[C@H](C)[C@@H](CN(C)C(=O)NC2CCCCC2)OCCCC[C@@H](C)O3)cc1	2	2	49	x	x	x	x
